Measured values gathered from unrelated publications.
Protocols differ between the studies behind these lines.
Target: Tyrosine-protein kinase SYK (SYK, Homo sapiens, UniProt P43405)

| SMILES | observed | method | concentration | remaining binding |
| --- | --- | --- | --- | --- |
| O=c1nc(-c2ccccn2)sc2ccccc12 | cell-free assay | competition with immobilised ligand | 1 µM | 97% |
| O=C(Nc1c[nH]nc1C(=O)NC1CCNCC1)c1cc(F)cc(F)c1 | binding | competition with immobilised ligand | 1 µM | 100% |
| c1cnn2ncc(-c3ccnc(N4CCC45COC5)n3)c2c1 | binding | – | 1 µM | 99% |
| O=C(c1ccc(Nc2nccc(-c3cc4ccccc4s3)n2)cc1)N1CCC(N2CCCC2)CC1 | binding | competition with immobilised ligand | 1 µM | 31% |
| N[C@@H]1CCN(c2nccc(-c3cnn4ncccc34)n2)C1 | binding | – | 1 µM | 100% |
| O=C(NCCCN1CCOCC1)c1ccc(Nc2ncc(Cl)c(-c3ccc(Cl)s3)n2)cc1 | binding | competition with immobilised ligand | 1 µM | 34% |
| C[C@H]1CCN(c2nccc(-c3cnn4ncccc34)n2)C1 | binding | – | 1 µM | 82% |
| CCC(=O)N[C@H]1CC[C@@H](C(=O)N(C)c2ccc(-c3nc4ccccc4o3)cc2)C1 | cell-free assay | competition with immobilised ligand | 1 µM | 100% |
| COc1cnc(Nc2cccc(S(N)(=O)=O)c2)nc1N1CCN(c2ccccc2)C(=O)C1 | binding | competition with immobilised ligand | 1 µM | 100% |
| CSc1cccnc1N1CCN(Cc2nc3ccccc3[nH]2)CC1 | cell-free assay | competition with immobilised ligand | 1 µM | 100% |
| Nc1ncc2c(n1)-c1c([nH]c3ccc(C#CC4CC4)cc13)CCCC2 | binding | competition with immobilised ligand | 1 µM | 100% |
| CN(CCCC(F)(F)F)c1nccc(-c2cnn3ncccc23)n1 | binding | – | 1 µM | 76% |
| COc1ncc2cc3ccccc3nc2c1C#N | cell-free assay | competition with immobilised ligand | 5 µM | 98% |
| Cc1cnc(Nc2ccc(C(=O)N3CCC(N4CCCC4)CC3)cc2)nc1-c1cc2ccccc2s1 | binding | competition with immobilised ligand | 1 µM | 7.7% |
| Cc1cc(-n2nc(Cc3cc(F)cc(C(F)(F)F)c3)nc2C)ccc1C(N)=O | cell-free assay | competition with immobilised ligand | 1 µM | 87% |
| Cc1cnn2ncc(-c3ccnc(N(C)C)n3)c2c1 | binding | – | 1 µM | 100% |
| C[C@@H]1CN(c2cc(-c3n[nH]c4ccc(OC5(C)CC5)cc34)ncn2)C[C@H](C)O1 | cell-free assay | competition with immobilised ligand | 0.1 µM | 96% |
| CN(C)c1nccc(-c2cnc3ncccn23)n1 | binding | – | 1 µM | 78% |
| O=C(Nc1cccnn1)N1CCC(=Cc2cccc(Oc3ccc(C(F)(F)F)cn3)c2)CC1 | cell-free assay | competition with immobilised ligand | 1 µM | 100% |
| c1cncc(-c2cccc(Nc3nccc(NC4CCCCC4)n3)c2)c1 | binding | competition with immobilised ligand | 10 µM | 16% |
